ChEMBL document CHEMBL1133060, “N-(indol-3-ylglyoxylyl)piperidines: high affinity agonists of human GABA-A receptors containing the alpha1 subunit” (Bioorg Med Chem Lett, 2000)

How the values were obtained:
[1] = biological target: T1, GABA-A receptor; alpha-2/beta-3/gamma-2 (Homo sapiens, UniProt P18507+P28472+P47869); assay: Binding affinity evaluated by ability to displace [3H]-Ro-15-1788 from recombinant human Gamma-aminobutyric acid A receptor alpha-2-beta-3-gamma-2 expressed in L(tk-)cells; type: cell-based
T1 sequence (P18507 whole entry): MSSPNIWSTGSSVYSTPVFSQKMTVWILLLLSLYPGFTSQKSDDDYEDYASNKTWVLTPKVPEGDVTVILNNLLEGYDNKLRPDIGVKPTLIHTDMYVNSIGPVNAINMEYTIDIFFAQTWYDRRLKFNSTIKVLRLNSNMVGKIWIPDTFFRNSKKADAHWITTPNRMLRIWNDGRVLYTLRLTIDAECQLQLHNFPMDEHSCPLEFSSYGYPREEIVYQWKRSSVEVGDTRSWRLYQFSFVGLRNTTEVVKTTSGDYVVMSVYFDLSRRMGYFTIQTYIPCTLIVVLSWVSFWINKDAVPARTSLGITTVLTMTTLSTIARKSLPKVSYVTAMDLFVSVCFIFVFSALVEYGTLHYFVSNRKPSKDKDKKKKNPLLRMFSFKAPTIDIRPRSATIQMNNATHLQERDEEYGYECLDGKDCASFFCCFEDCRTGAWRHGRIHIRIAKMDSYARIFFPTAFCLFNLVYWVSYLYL
T1 sequence (P28472 whole entry): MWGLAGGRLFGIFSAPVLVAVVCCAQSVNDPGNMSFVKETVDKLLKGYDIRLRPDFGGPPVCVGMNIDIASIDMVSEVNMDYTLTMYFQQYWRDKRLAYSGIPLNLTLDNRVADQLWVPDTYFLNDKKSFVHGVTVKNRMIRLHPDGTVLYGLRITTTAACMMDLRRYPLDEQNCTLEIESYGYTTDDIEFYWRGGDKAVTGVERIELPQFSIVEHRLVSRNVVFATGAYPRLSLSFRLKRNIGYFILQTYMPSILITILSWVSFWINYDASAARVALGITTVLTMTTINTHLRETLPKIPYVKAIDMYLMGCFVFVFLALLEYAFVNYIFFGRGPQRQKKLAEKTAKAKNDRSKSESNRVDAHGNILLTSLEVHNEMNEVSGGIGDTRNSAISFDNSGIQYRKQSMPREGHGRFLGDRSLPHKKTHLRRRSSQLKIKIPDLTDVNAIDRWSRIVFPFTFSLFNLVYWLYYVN
T1 sequence (P47869 whole entry): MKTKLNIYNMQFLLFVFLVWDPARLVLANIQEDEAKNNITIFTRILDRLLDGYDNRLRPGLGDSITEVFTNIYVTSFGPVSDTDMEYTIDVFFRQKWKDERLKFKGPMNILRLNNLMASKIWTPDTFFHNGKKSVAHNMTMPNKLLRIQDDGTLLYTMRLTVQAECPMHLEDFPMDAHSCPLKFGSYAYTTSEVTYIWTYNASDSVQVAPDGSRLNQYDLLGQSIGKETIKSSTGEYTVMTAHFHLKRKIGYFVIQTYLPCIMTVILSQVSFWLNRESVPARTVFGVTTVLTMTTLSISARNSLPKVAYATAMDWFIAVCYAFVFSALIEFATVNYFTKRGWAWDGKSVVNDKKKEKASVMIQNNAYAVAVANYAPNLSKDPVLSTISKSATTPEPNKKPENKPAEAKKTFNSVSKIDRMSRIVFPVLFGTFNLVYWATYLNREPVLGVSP

[2] = biological target: T2, GABA-A receptor; alpha-1/beta-2/gamma-2 (Homo sapiens, UniProt P14867+P18507+P47870); assay: Binding affinity evaluated by ability to displace [3H]Ro-151788 from recombinant human Gamma-aminobutyric acid A receptor alpha-1-beta-2-gamma-2 expressed in L(tk-)cells; type: cell-based
T2 sequence (P14867 whole entry): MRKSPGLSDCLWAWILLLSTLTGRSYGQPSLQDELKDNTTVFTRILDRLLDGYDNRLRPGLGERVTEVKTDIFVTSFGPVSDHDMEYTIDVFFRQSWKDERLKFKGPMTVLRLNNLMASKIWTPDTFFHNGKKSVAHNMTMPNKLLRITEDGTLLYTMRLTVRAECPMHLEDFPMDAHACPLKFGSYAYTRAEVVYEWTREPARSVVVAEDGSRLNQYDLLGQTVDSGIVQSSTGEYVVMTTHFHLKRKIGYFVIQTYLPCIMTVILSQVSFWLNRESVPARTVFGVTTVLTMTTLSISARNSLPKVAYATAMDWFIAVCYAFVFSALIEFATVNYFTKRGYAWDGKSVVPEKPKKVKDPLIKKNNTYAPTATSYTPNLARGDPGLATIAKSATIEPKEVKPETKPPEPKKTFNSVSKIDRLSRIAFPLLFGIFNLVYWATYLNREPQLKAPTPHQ
T2 sequence (P47870 whole entry): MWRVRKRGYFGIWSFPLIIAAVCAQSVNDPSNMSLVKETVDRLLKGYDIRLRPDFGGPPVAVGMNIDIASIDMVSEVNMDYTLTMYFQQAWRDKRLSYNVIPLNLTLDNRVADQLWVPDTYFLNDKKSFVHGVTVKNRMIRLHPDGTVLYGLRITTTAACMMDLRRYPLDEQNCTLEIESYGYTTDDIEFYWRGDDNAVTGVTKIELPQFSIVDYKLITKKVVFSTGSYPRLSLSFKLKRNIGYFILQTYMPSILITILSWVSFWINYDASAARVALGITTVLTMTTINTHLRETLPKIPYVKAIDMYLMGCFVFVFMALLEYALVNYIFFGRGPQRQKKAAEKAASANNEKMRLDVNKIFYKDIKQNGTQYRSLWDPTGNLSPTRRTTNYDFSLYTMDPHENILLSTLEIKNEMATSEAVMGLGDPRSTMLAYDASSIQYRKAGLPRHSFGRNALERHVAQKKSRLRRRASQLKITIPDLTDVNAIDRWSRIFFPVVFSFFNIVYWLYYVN
T2 sequence (P18507 whole entry): T1 sequence (P18507 whole entry)

[3] = biological target: T3, GABA-A receptor; alpha-3/beta-3/gamma-2 (Homo sapiens, UniProt P18507+P28472+P34903); assay: Binding affinity evaluated by ability to displace [3H]Ro-151788 from recombinant human Gamma-aminobutyric acid A receptor alpha-3-beta-3-gamma-2 expressed in L(tk-)cells; type: cell-based
T3 sequence (P18507 whole entry): T1 sequence (P18507 whole entry)
T3 sequence (P28472 whole entry): T1 sequence (P28472 whole entry)
T3 sequence (P34903 whole entry): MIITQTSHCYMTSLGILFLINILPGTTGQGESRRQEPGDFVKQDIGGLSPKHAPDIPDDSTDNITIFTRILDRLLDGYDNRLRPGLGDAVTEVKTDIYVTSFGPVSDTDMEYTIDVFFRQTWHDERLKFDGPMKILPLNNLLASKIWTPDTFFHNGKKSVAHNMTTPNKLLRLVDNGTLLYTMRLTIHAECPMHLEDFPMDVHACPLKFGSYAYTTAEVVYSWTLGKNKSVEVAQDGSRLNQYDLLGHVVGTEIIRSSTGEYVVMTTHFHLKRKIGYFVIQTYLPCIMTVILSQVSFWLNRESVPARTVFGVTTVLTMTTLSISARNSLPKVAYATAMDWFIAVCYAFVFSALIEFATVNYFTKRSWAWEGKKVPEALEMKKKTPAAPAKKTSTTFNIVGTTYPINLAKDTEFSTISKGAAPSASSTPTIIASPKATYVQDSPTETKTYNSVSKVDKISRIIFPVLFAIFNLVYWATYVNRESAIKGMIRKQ

[4] = biological target: T4, GABA-A receptor; alpha-1/beta-2/gamma-2 (Homo sapiens) (UniProt P14867+P47870+P18507); assay: Ability to affect GABA-induced chloride current in Xenopus oocytes transiently expressing human GABA-A alpha-1-beta-2-gamma-2 receptors using two-electrode voltage-clamp electrophysiology at test concentration of 30 uM; type: functional, cell-based; conditions: Oocyte
Procedure, shortened: (§1)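 The GABA EC20 (concentration giving 20% of maximal GABA current) was determined separately for each oocyte, range 4–30 μM. Compound was then coapplied with GABA at that EC20 to measure modulation of the current. Mean ± SEM, n = 3-5.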

[5] = biological target: T4, GABA-A receptor; alpha-1/beta-2/gamma-2 (Homo sapiens); assay: Ability to affect GABA-induced chloride current in Xenopus oocytes transiently expressing human GABA-A alpha-1-beta-2-gamma-2 receptors using two-electrode voltage-clamp electrophysiology at test concentration of 3 uM; type: functional, cell-based; conditions: Oocyte; procedure, shortened: as §1

Ki [1]	Ki [2]	Ki [3]	Efficacy [4]	Efficacy [5]	Compound
200 nM	400 nM	250 nM	–	–	CCOC(=O)[C@@H]1C[C@@H](C(=O)OCC)CN(C(=O)C(=O)c2c[nH]c3ccccc23)C1
830 nM	440 nM	960 nM	–	–	O=C(C(=O)N1CCCC1Cc1ccccc1)c1c[nH]c2ccccc12 (centres undefined)
430 nM	890 nM	570 nM	28%	–	CCOC(=O)CC1CCCN1C(=O)C(=O)c1c[nH]c2ccccc12 (centres undefined)
22 nM	14 nM	23 nM	–	–	CCOC(=O)[C@@H]1C[C@H](C(=O)OCC)CN(C(=O)C(=O)c2c[nH]c3ccccc23)C1
250 nM	140 nM	670 nM	–	–	CN(Cc1ccccc1)C(=O)[C@H]1CCCN(C(=O)C(=O)c2c[nH]c3ccccc23)C1
680 nM	380 nM	720 nM	–	–	O=C(C(=O)N1CCc2ccccc2C1)c1c[nH]c2ccccc12
270 nM	460 nM	320 nM	–	–	CCOC(=O)CC1CCCN1C(=O)C(=O)c1c[nH]c2c(OC)cccc12 (centres undefined)
40 nM	14 nM	96 nM	–	–	CN(Cc1ccccc1)C(=O)C1CCCN(C(=O)C(=O)c2c[nH]c3ccccc23)C1 (centres undefined)
19 nM	7.3 nM	50 nM	–	–	CN(Cc1ccccc1)C(=O)[C@@H]1CCCN(C(=O)C(=O)c2c[nH]c3ccccc23)C1
180 nM	77 nM	91 nM	–	–	O=C(C(=O)N1CCCC(C(=O)OCc2ccccc2)C1)c1c[nH]c2ccccc12 (centres undefined)
970 nM	300 nM	1500 nM	–	–	O=C(C(=O)N1CCCC(C(=O)NCc2ccccc2)C1)c1c[nH]c2ccccc12 (centres undefined)
1300 nM	200 nM	19000 nM	–	64%	O=C(C(=O)N1Cc2ccccc2C1)c1c[nH]c2ccccc12
390 nM	880 nM	990 nM	–	–	CCOC(=O)C1CCCN(C(=O)C(=O)c2c[nH]c3ccccc23)C1 (centres undefined)
440 nM	510 nM	500 nM	–	–	CCOC(=O)CC1CCCN1C(=O)C(=O)c1c[nH]c2c(C)cccc12 (centres undefined)
